Laboratory results as given in ChEMBL document CHEMBL3046018, “Design, syntheses and 3D-QSAR studies of novel N-phenyl pyrrolidin-2-ones and N-phenyl-1H-pyrrol-2-ones as protoporphyrinogen oxidase inhibitors” (Bioorg Med Chem, 2010).

Columns and labels:
Chenopodium album = experiment: Herbicidal activity against Chenopodium album assessed as growth inhibition at 150 g ai/ha using post-emergence protocol under greenhouse conditions measured 15 days after compound treatment; format: functional; details: 360 h, read-out: GI
How it was run: (§1)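 Post-emergence greenhouse spray on pot-grown broadleaf weeds at the 2-leaf stage. Formulation concentrates were diluted with water. Soil was clay, pH 6.5, 1.6% organic matter, 37.3% clay particles, CEC 12.1 mol/kg. The rate was total active ingredient divided by pot surface area. Untreated seedlings and DMF-treated seedlings served as controls.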

Setaria viridis = experiment: Herbicidal activity against Setaria viridis assessed as growth inhibition at 150 g ai/ha using post-emergence protocol under greenhouse conditions measured 15 days after compound treatment; format: functional; details: 360 h, read-out: GI
How it was run: (§2)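 Grass weeds were grown in pots in the greenhouse and sprayed post-emergence at the 1-leaf stage. The spray was formulation concentrate diluted in water. Soil was clay, pH 6.5, 1.6% organic matter, 37.3% clay particles, CEC 12.1 mol/kg. The g.ai/ha rate was active ingredient over pot surface area. Controls were untreated and DMF-treated seedlings.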

[1] = target: T1, Protoporphyrinogen oxidase (Homo sapiens, UniProt P50336); experiment: Inhibition of Homo sapiens (human) protoporphyrinogen oxidase; details: read-out: Ki
T1 sequence (P50336 whole entry): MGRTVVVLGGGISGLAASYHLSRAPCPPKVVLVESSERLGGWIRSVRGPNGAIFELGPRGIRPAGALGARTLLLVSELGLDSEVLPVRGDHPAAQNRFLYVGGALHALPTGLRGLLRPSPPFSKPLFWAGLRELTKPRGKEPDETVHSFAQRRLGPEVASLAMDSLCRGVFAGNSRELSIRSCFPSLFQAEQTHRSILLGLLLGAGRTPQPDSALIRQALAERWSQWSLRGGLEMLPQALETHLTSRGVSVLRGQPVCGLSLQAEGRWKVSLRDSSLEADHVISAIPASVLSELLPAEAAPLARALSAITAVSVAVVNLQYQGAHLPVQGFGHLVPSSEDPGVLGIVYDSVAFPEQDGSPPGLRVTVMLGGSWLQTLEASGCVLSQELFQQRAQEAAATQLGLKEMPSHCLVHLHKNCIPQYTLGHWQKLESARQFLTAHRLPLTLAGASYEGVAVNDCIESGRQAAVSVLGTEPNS

Echinochloa crus-galli = experiment: Herbicidal activity against Echinochloa crus-galli (barnyard grass) assessed as growth inhibition at 150 g ai/ha using post-emergence protocol under greenhouse conditions measured 15 days after compound treatment; format: functional; details: 360 h, read-out: GI; how it was run: as §2
Brassica juncea = experiment: Herbicidal activity against Brassica juncea assessed as growth inhibition at 150 g ai/ha using post-emergence protocol under greenhouse conditions measured 15 days after compound treatment; format: functional; details: 360 h, read-out: GI; how it was run: as §1
Amaranthus retroflexus = experiment: Herbicidal activity against Amaranthus retroflexus assessed as growth inhibition at 150 g ai/ha using post-emergence protocol under greenhouse conditions measured 15 days after compound treatment; format: functional; details: 360 h, read-out: GI; how it was run: as §1
Eclipta prostrata = experiment: Herbicidal activity against Eclipta prostrata assessed as growth inhibition at 150 g ai/ha using post-emergence protocol under greenhouse conditions measured 15 days after compound treatment; format: functional; details: 360 h, read-out: GI; how it was run: as §1
Digitaria sanguinalis = experiment: Herbicidal activity against Digitaria sanguinalis (hairy crabgrass) assessed as growth inhibition at 150 g ai/ha using post-emergence protocol under greenhouse conditions measured 15 days after compound treatment; format: functional; details: 360 h, read-out: GI; how it was run: as §2

Q: With `O=C1C2=C(CCCC2)C(O)N1c1cc(OCc2cccc(Cl)c2)c(Cl)cc1F` (stereo not drawn) as the compound, how does the inhibition of growth at 150 g/ha (Chenopodium album) read?
A: 50%

Q: And the inhibition of growth at 150 g/ha (Setaria viridis)?
A: < 50%

Q: What about the Ki [1] of the same compound?
A: 0.53 µM

Q: And the inhibition of growth at 150 g/ha (Echinochloa crus-galli)?
A: < 50%

Q: What about the inhibition of growth at 150 g/ha (Brassica juncea) of the same compound?
A: 50%

Q: And the inhibition of growth at 150 g/ha (Amaranthus retroflexus)?
A: 50%

Q: What about the inhibition of growth at 150 g/ha (Eclipta prostrata) of the same compound?
A: 50%

Q: And the inhibition of growth at 150 g/ha (Digitaria sanguinalis)?
A: < 50%

Q: How did the inhibition of growth at 150 g/ha (Chenopodium album) turn out when `C=CCOc1cc(N2C(=O)C3=C(CCCC3)C2O)c(Cl)cc1Cl` (stereo not drawn) was run?
A: 50%

Q: And the inhibition of growth at 150 g/ha (Setaria viridis)?
A: < 50%

Q: What about the Ki [1] of the same compound?
A: 7.45 µM

Q: And the inhibition of growth at 150 g/ha (Echinochloa crus-galli)?
A: < 50%

Q: What about the inhibition of growth at 150 g/ha (Brassica juncea) of the same compound?
A: 50%

Q: What about the inhibition of growth at 150 g/ha (Amaranthus retroflexus) of the same compound?
A: 50%

Q: What about the inhibition of growth at 150 g/ha (Eclipta prostrata) of the same compound?
A: 50%

Q: What about the inhibition of growth at 150 g/ha (Digitaria sanguinalis) of the same compound?
A: < 50%

Q: With `C=CCOc1cc(N2C(=O)C3=C(CCCC3)C2O)c(F)cc1Cl` (stereo not drawn) as the compound, how does the inhibition of growth at 150 g/ha (Chenopodium album) read?
A: > 80%

Q: And the inhibition of growth at 150 g/ha (Setaria viridis)?
A: < 50%

Q: What about the Ki [1] of the same compound?
A: 1.03 µM

Q: What about the inhibition of growth at 150 g/ha (Echinochloa crus-galli) of the same compound?
A: < 50%

Q: And the inhibition of growth at 150 g/ha (Brassica juncea)?
A: 50%

Q: What about the inhibition of growth at 150 g/ha (Amaranthus retroflexus) of the same compound?
A: > 80%

Q: And the inhibition of growth at 150 g/ha (Eclipta prostrata)?
A: 50%

Q: What about the inhibition of growth at 150 g/ha (Digitaria sanguinalis) of the same compound?
A: < 50%

Q: `CCOc1cc(Cl)c([N+](=O)[O-])cc1N1C(=O)C2=C(CCCC2)C1O` (stereo not drawn) was tested. Which inhibition of growth at 150 g/ha (Chenopodium album) did it give?
A: 50%

Q: And the inhibition of growth at 150 g/ha (Setaria viridis)?
A: < 50%

Q: And the Ki [1]?
A: 359 µM

Q: And the inhibition of growth at 150 g/ha (Echinochloa crus-galli)?
A: < 50%

Q: What about the inhibition of growth at 150 g/ha (Brassica juncea) of the same compound?
A: < 50%

Q: And the inhibition of growth at 150 g/ha (Amaranthus retroflexus)?
A: > 80%

Q: What about the inhibition of growth at 150 g/ha (Eclipta prostrata) of the same compound?
A: 50%

Q: And the inhibition of growth at 150 g/ha (Digitaria sanguinalis)?
A: < 50%

Q: `C=CCOC1C2=C(CCCC2)C(=O)N1c1cc(O)c(Br)cc1F` (stereo not drawn) was tested. Which inhibition of growth at 150 g/ha (Chenopodium album) did it give?
A: 50%

Q: What about the inhibition of growth at 150 g/ha (Setaria viridis) of the same compound?
A: < 50%

Q: And the Ki [1]?
A: 41.4 µM

Q: What about the inhibition of growth at 150 g/ha (Echinochloa crus-galli) of the same compound?
A: 50%

Q: What about the inhibition of growth at 150 g/ha (Brassica juncea) of the same compound?
A: < 50%

Q: What about the inhibition of growth at 150 g/ha (Amaranthus retroflexus) of the same compound?
A: 50%

Q: What about the inhibition of growth at 150 g/ha (Eclipta prostrata) of the same compound?
A: 50%

Q: What about the inhibition of growth at 150 g/ha (Digitaria sanguinalis) of the same compound?
A: 50%

Q: What does the source list for `COC1C2=C(CCCC2)C(=O)N1c1cc(OCc2cccc(Cl)c2)c(Cl)cc1F` (stereo not drawn)?
A: inhibition of growth at 150 g/ha (Chenopodium album): 50%; inhibition of growth at 150 g/ha (Setaria viridis): < 50%; Ki [1]: 1.03 µM; inhibition of growth at 150 g/ha (Echinochloa crus-galli): 50%; inhibition of growth at 150 g/ha (Brassica juncea): 50%; inhibition of growth at 150 g/ha (Amaranthus retroflexus): 50%; inhibition of growth at 150 g/ha (Eclipta prostrata): 50%; inhibition of growth at 150 g/ha (Digitaria sanguinalis): < 50%

Q: What does the source list for `COc1cc(N2C(=O)C3=C(CCCC3)C2OC)c(F)cc1Cl` (stereo not drawn)?
A: inhibition of growth at 150 g/ha (Chenopodium album): > 80%; inhibition of growth at 150 g/ha (Setaria viridis): 50%; Ki [1]: 4.49 µM; inhibition of growth at 150 g/ha (Echinochloa crus-galli): 50%; inhibition of growth at 150 g/ha (Brassica juncea): 50%; inhibition of growth at 150 g/ha (Amaranthus retroflexus): > 80%; inhibition of growth at 150 g/ha (Eclipta prostrata): 50%; inhibition of growth at 150 g/ha (Digitaria sanguinalis): 50%

Q: How did the inhibition of growth at 150 g/ha (Chenopodium album) turn out when `C=CCOC1C2=C(CCCC2)C(=O)N1c1cc(OCc2cccc(Cl)c2)c(Cl)cc1F` (stereo not drawn) was run?
A: < 50%

Q: What about the inhibition of growth at 150 g/ha (Setaria viridis) of the same compound?
A: < 50%

Q: And the Ki [1]?
A: 66.6 µM

Q: What about the inhibition of growth at 150 g/ha (Echinochloa crus-galli) of the same compound?
A: < 50%

Q: What about the inhibition of growth at 150 g/ha (Brassica juncea) of the same compound?
A: < 50%

Q: What about the inhibition of growth at 150 g/ha (Amaranthus retroflexus) of the same compound?
A: > 80%

Q: What about the inhibition of growth at 150 g/ha (Eclipta prostrata) of the same compound?
A: 50%

Q: And the inhibition of growth at 150 g/ha (Digitaria sanguinalis)?
A: 50%

Q: `C=CCOc1cc(N2C(=O)C3=C(CCCC3)C2OCC=C)c(F)cc1Cl` (stereo not drawn) was tested. Which inhibition of growth at 150 g/ha (Chenopodium album) did it give?
A: > 80%

Q: And the inhibition of growth at 150 g/ha (Setaria viridis)?
A: > 80%

Q: And the Ki [1]?
A: 33.1 µM

Q: And the inhibition of growth at 150 g/ha (Echinochloa crus-galli)?
A: 50%

Q: What about the inhibition of growth at 150 g/ha (Brassica juncea) of the same compound?
A: 100%

Q: What about the inhibition of growth at 150 g/ha (Amaranthus retroflexus) of the same compound?
A: 100%

Q: What about the inhibition of growth at 150 g/ha (Eclipta prostrata) of the same compound?
A: > 80%

Q: What about the inhibition of growth at 150 g/ha (Digitaria sanguinalis) of the same compound?
A: > 80%

Q: With `C=CCOC1C2=C(CCCC2)C(=O)N1c1cc(OCC)c(Cl)cc1F` (stereo not drawn) as the compound, how does the inhibition of growth at 150 g/ha (Chenopodium album) read?
A: 100%

Q: What about the inhibition of growth at 150 g/ha (Setaria viridis) of the same compound?
A: 50%

Q: What about the Ki [1] of the same compound?
A: 7.02 µM

Q: And the inhibition of growth at 150 g/ha (Echinochloa crus-galli)?
A: 50%

Q: What about the inhibition of growth at 150 g/ha (Brassica juncea) of the same compound?
A: 50%

Q: And the inhibition of growth at 150 g/ha (Amaranthus retroflexus)?
A: 100%

Q: And the inhibition of growth at 150 g/ha (Eclipta prostrata)?
A: 100%

Q: What about the inhibition of growth at 150 g/ha (Digitaria sanguinalis) of the same compound?
A: 50%

Q: Which Ki [1] does the source give for `O=C1NC(=O)c2cc(Cl)ccc21` [4-CHLORO-PHTHALIMIDE] here?
A: 87.9 µM

Q: With `Cc1nn(-c2cc(NS(C)(=O)=O)c(Cl)cc2Cl)c(=O)n1C(F)F` [SULFENTRAZONE] as the compound, how does the inhibition of growth at 150 g/ha (Chenopodium album) read?
A: 100%

Q: And the inhibition of growth at 150 g/ha (Setaria viridis)?
A: > 80%

Q: And the inhibition of growth at 150 g/ha (Echinochloa crus-galli)?
A: < 50%

Q: What about the inhibition of growth at 150 g/ha (Brassica juncea) of the same compound?
A: 100%

Q: And the inhibition of growth at 150 g/ha (Amaranthus retroflexus)?
A: 100%

Q: And the inhibition of growth at 150 g/ha (Eclipta prostrata)?
A: 100%

Q: What about the inhibition of growth at 150 g/ha (Digitaria sanguinalis) of the same compound?
A: < 50%
